≈ marks a conversion by molar mass, not a printed value. Calls of active or inactive are those of the source. No cut-off for these calls is given here. Starred links: 1 amine or outer side, 2 acyl side, 3 side chain; linkers in the order of their positions; H or OH if unused. Positions of bridges follow the written chain, without caps; N, C: chain ends. Non-standard residues stand in square brackets, D forms with d. Residues, ends and D or L forms follow the SMILES beside them. Groups on a side chain read outwards from the residue. *: point of attachment. Orn(4R-OH,5R-OH) = O=C([C@H](C[C@@H](O)[C@@H](O)N[*:3])N[*:1])[*:2]; hTyr(3S-OH,4S-OH) = N[C@H](C(=O)O)[C@H](O)[C@@H](O)c1ccc(O)cc1; Pro(3S-OH,4S-Me) = C[C@H]1CN[C@H](C(=O)O)[C@H]1O; Palmitoyl = CCCCCCCCCCCCCCCC(=O)*; Hyp = O=C(O)[C@@H]1C[C@@H](O)CN1; Cbz = O=C(OCc1ccccc1)*
Experiments:
Staphylococcus aureus [1] = assay: Antibacterial activity against Staphylococcus aureus ATCC 25923 after 18 to 24 hrs by serial broth microdilution susceptibility test; format: functional
In short: (§1)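 MIC determined by serial microdilution in microplates. Candida inocula were prepared in L-glutamine-deficient RPMI-1640 medium.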

Pseudomonas aeruginosa = assay: Antibacterial activity against Pseudomonas aeruginosa ATCC 27853 after 18 to 24 hrs by serial broth microdilution susceptibility test; format: functional; in short: as §1
Escherichia coli [2] = assay: Antibacterial activity against Escherichia coli ATCC 25922 after 18 to 24 hrs by serial broth microdilution susceptibility test; format: functional; in short: as §1
Staphylococcus aureus [3] = assay: Antibacterial activity against Staphylococcus aureus ATCC 43300 after 18 to 24 hrs by serial broth microdilution susceptibility test; format: functional; in short: as §1
[4] = test system: Klebsiella pneumoniae subsp. pneumoniae; assay: Antibacterial activity against Klebsiella pneumoniae subsp. pneumoniae ATCC 13882 after 18 to 24 hrs by serial broth microdilution susceptibility test; format: functional; in short: as §1
[5] = test system: Bordetella bronchiseptica; assay: Antibacterial activity against Bordetella bronchiseptica ATCC 4617 after 18 to 24 hrs by serial broth microdilution susceptibility test; format: functional; in short: as §1
Acinetobacter baumannii = assay: Antibacterial activity against Acinetobacter baumannii ATCC 19606 after 18 to 24 hrs by serial broth microdilution susceptibility test; format: functional; conditions: ATCC 19606 = CIP 70.34 = JCM 6841; in short: as §1
Escherichia coli [6] = assay: Antibacterial activity against Escherichia coli ATCC BAA-198 after 18 to 24 hrs by serial broth microdilution susceptibility test; format: functional; in short: as §1
Candida albicans [7] = assay: Antifungal activity against Candida albicans ATCC 90028 after 24 to 48 hrs by serial broth microdilution susceptibility test; format: functional; in short: as §1
Candida parapsilosis = assay: Antifungal activity against Candida parapsilosis ATCC 22019 after 24 to 48 hrs by serial broth microdilution susceptibility test; format: functional; conditions: Lodderomyces parapsilosis; in short: as §1
Pichia kudriavzevii = assay: Antifungal activity against Candida krusei ATCC 6258 after 24 to 48 hrs by serial broth microdilution susceptibility test; format: functional; in short: as §1
[8] = Toxicity in human erythrocytes assessed as hemolysis at above MIC after 30 mins by spectrophotometry; format: cell-based; conditions: erythrocyte, 0.5 h
In short: (§2)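 Human erythrocytes suspended in PBS were exposed to lipopeptides at 0.001–0.4 mmol/l and hemolysis was measured.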

[9] = Toxicity in human erythrocytes suspended in L-glutamine deficient RPMI-1640 assessed as hemolysis after 30 mins by spectrophotometry relative to human erythrocytes suspended in PBS buffer; format: cell-based; conditions: erythrocyte, 0.5 h
In short: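 Hemolysis was measured for human erythrocytes resuspended in L-glutamine-deficient RPMI-1640 (the Candida MIC medium) and compared with erythrocytes suspended in PBS.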

Candida albicans [10] = assay: Antifungal activity against Candida albicans ATCC 10231 assessed as alteration in cell envelope at 4 uM after 2 hrs by scanning electron microscopy; format: functional, organism-based
Candida albicans [11] = assay: Antifungal activity against Candida albicans ATCC 10231 assessed as leakage of intracellular contents at 4 uM after 2 hrs by scanning electron microscopy; format: functional, organism-based
Candida albicans [12] = assay: Antifungal activity against Candida albicans ATCC 10231 assessed as massive destruction of cell surface at 64 uM after 2 hrs by scanning electron microscopy; format: functional, organism-based
[13] = (§3) Inhibition of beta (1,3) glucan synthase in Candida albicans cell membrane using UDP-Glc as substrate assessed as aniline blue-glucan complex formation by microtiter-based fluorescence method
In short: (§4)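 β(1,3)-glucan synthase in the membrane fraction of C. albicans was assayed by a microtiter-based fluorescence method across a concentration range. Values are means of three independent experiments (SD); IC50 was determined.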

[14] = Toxicity in human erythrocytes assessed as hemolysis at 100 uM after 30 mins by spectrophotometry; format: cell-based, Erythrocyte; conditions: read-out: Activity; in short: as §2
Candida albicans [15] = assay: Antifungal activity against Candida albicans ATCC 10231 assessed as morphological changes at < 7 uM after 6 hrs by calcofluor white and aniline blue staining-based fluorescence microscopy; format: functional, organism-based
In short: (§5)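 C. albicans ATCC 10231 yeast cells were incubated with compound for 6 h, at up to 2×MIC. Chitin was stained with Calcofluor White and glucan with Aniline Blue, then cells were examined by fluorescence microscopy against untreated controls.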

Candida albicans [16] = assay: Antifungal activity against Candida albicans ATCC 10231 assessed as pseudohyphae formation at 14 uM after 6 hrs by calcofluor white and aniline blue staining-based fluorescence microscopy; format: functional, organism-based; in short: as §5
Candida albicans [17] = assay: Antifungal activity against Candida albicans ATCC 10231 assessed as loss of integrity at 10 uM after 2 hrs by scanning electron microscopy; format: functional, organism-based
Candida albicans [18] = assay: as §3; in short: as §4
Candida albicans [19] = assay: Antifungal activity against Candida albicans ATCC 10231 assessed as increase in intracellular potassium release after 30 mins; format: functional, organism-based; conditions: for EC50: Candida albicans, ATCC 10231, 0.5 h
In short: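 Efflux of K+ from C. albicans cells was monitored continuously with a potassium-selective electrode. Release was expressed relative to a positive control, and EK50 was taken as the concentration releasing 50% of intracellular potassium.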

[20] = Toxicity in human erythrocytes assessed as hemolysis at 300 uM after 30 mins by spectrophotometry; format: cell-based, Erythrocyte; conditions: read-out: Activity; in short: as §2
Candida albicans [21] = assay: Antifungal activity against Candida albicans ATCC 10231 assessed as morphological changes at < 60 uM after 6 hrs by calcofluor white and aniline blue staining-based fluorescence microscopy; format: functional, organism-based; in short: as §5
Candida albicans [22] = assay: Antifungal activity against Candida albicans ATCC 10231 assessed as pseudohyphae formation at 120 uM after 6 hrs by calcofluor white and aniline blue staining-based fluorescence microscopy; format: functional, organism-based; in short: as §5
Candida albicans [23] = assay: Inhibition of beta (1,3) glucan synthase in Candida albicans cell membrane using UDP-Glc as substrate assessed as aniline blue-glucan complex formation at 187 uM by microtiter-based fluorescence method; in short: as §4
[24] = Toxicity in human erythrocytes assessed as hemolysis at 50 uM after 30 mins by spectrophotometry; format: cell-based, Erythrocyte; conditions: read-out: Activity; in short: as §2

SMILES | MIC (Staphylococcus aureus [1]) [µM] | MIC (Pseudomonas aeruginosa) [µM] | MIC (Escherichia coli [2]) [µM] | MIC (Staphylococcus aureus [3]) [µM] | MIC [4] [µM] | MIC [5] [µM] | MIC (Acinetobacter baumannii) [µM] | MIC (Escherichia coli [6]) [µM] | MIC (Candida albicans [7]) [µM] | MIC (Candida parapsilosis) [µM] | MIC (Pichia kudriavzevii) [µM] | Activity [9] | IC50 [13] [µM] | hemolysis at 0.5 h, 100 µM [14] [%] | other results
CCCCCCCCCCCCNC(=O)[C@H](Cc1ccccc1)NC(=O)[C@H](CCCCNC(=O)[C@H](CCCCN)NC(=O)OCc1ccccc1)NC(=O)[C@H](CCCCN)NC(=O)OCc1ccccc1.Cl.Cl | 15 | 64 | 30 | 8 | 121 | 7 | 121 | 8 | 8 | 8 | 8 | Non-toxic | 50 | – | Activity [8]: Toxic; Activity (Candida albicans [10]): Active; Activity (Candida albicans [11]): Active; Activity (Candida albicans [12]): Active
CCCCCCCCCCCCNC(=O)[C@H](Cc1ccccc1)NC(=O)[C@H](CCCCNC(=O)[C@@H](N)CCCCNC(=O)OCc1ccccc1Cl)NC(=O)[C@@H](N)CCCCNC(=O)OCc1ccccc1Cl.Cl.Cl | 28 | 114 | 56 | 28 | 114 | 14 | 114 | 64 | 7 | 7 | 7 | Toxic | 51 | 10 | Activity (Candida albicans [15]): inactive; Activity (Candida albicans [16]): Active; Activity (Candida albicans [10]): Active; Activity (Candida albicans [11]): Active; Activity (Candida albicans [17]): Active; inhibition (Candida albicans [18]): Dose-dependent effect; Activity (Candida albicans [19]): Dose-dependent effect; EC50 (Candida albicans [19]): 13 µM
NCCCC[C@H](NC(=O)OCc1ccccc1)C(=O)NCCCC[C@H](NC(=O)[C@H](CCCCN)NC(=O)OCc1ccccc1)C(=O)N[C@@H](Cc1ccccc1)C(N)=O (Cbz-Lys-Lys([Lys-Cbz])-Phe-NH2) | > 144 | > 144 | > 144 | > 144 | > 144 | 144 (≈ 118 µg/mL) | > 144 | > 144 | > 128 | > 144 | > 144 | – | – | – | –
CCCCCCCCNC(=O)[C@H](Cc1ccccc1)NC(=O)[C@H](CCCCNC(=O)[C@@H](N)CCCCNC(=O)OCc1ccccc1Cl)NC(=O)[C@@H](N)CCCCNC(=O)OCc1ccccc1Cl | 30 (≈ 29.9 µg/mL) | 120 (≈ 120 µg/mL) | 8 (≈ 7.98 µg/mL) | 8 (≈ 7.98 µg/mL) | 119 (≈ 119 µg/mL) | 7 (≈ 6.99 µg/mL) | 60 (≈ 59.9 µg/mL) | 8 (≈ 7.98 µg/mL) | 60 (≈ 59.9 µg/mL) | 15 (≈ 15 µg/mL) | 15 (≈ 15 µg/mL) | – | – | 1 | hemolysis at 0.5 h, 300 µM [20]: 10%; Activity (Candida albicans [21]): inactive; Activity (Candida albicans [22]): Active; inhibition (Candida albicans [18]): Dose-dependent effect; inhibition (Candida albicans [23]): 43%; Activity (Candida albicans [19]): Dose-dependent effect; EC50 (Candida albicans [19]): 17 µM
CCCCCCCCNC(=O)[C@H](Cc1ccccc1)NC(=O)[C@H](CCCCNC(=O)[C@H](CCCCN)NC(=O)OCc1ccccc1)NC(=O)[C@H](CCCCN)NC(=O)OCc1ccccc1 | 32 (≈ 29.7 µg/mL) | 32 (≈ 29.7 µg/mL) | 30 (≈ 27.9 µg/mL) | 16 (≈ 14.9 µg/mL) | 128 (≈ 119 µg/mL) | 8 (≈ 7.43 µg/mL) | 128 (≈ 119 µg/mL) | 8 (≈ 7.43 µg/mL) | 32 (≈ 29.7 µg/mL) | 16 (≈ 14.9 µg/mL) | 16 (≈ 14.9 µg/mL) | – | – | – | hemolysis at 0.5 h, 50 µM [24]: 10%
CCCCCCCCCCCCCCCC(=O)N[C@H]1C[C@@H](O)[C@@H](O)NC(=O)[C@@H]2[C@@H](O)[C@@H](C)CN2C(=O)[C@H]([C@@H](C)O)NC(=O)[C@H]([C@H](O)[C@@H](O)c2ccc(O)cc2)NC(=O)[C@@H]2C[C@@H](O)CN2C(=O)[C@H]([C@@H](C)O)NC1=O [ACULEACIN A] (Palmitoyl-[Orn(4R-OH,5R-OH)]T[Hyp][hTyr(3S-OH,4S-OH)]T[Pro(3S-OH,4S-Me)]; lactam 1-C) | – | – | – | – | – | – | – | – | 0.5 (≈ 0.518 µg/mL) | – | – | – | 12 | – | –
CCCCCCCCCCCCNC(=O)[C@H](Cc1ccccc1)NC(=O)[C@H](CCCCNC(=O)[C@@H](N)CCCCN)NC(=O)[C@@H](N)CCCCN.Cl.Cl.Cl.Cl | 8 | 64 | 32 | 4 | > 256 | 8 | > 256 | 64 | 16 | 4 | 4 | Non-toxic | – | – | Activity [8]: Toxic
CCCCCCCCCCCCNC(=O)[C@H](Cc1ccccc1)NC(=O)[C@H](CCCCNC(=O)[C@H](CCCCN)NC(=O)OCc1ccccc1Cl)NC(=O)[C@H](CCCCN)NC(=O)OCc1ccccc1Cl | 32 (≈ 33.7 µg/mL) | 64 (≈ 67.5 µg/mL) | 32 (≈ 33.7 µg/mL) | 16 (≈ 16.9 µg/mL) | > 256 | 8 (≈ 8.43 µg/mL) | > 256 | 32 (≈ 33.7 µg/mL) | 8 (≈ 8.43 µg/mL) | 8 (≈ 8.43 µg/mL) | 8 (≈ 8.43 µg/mL) | – | 50 | 13 | hemolysis at 0.5 h, 50 µM [24]: 10%
